Compound activity deposited in PubChem BioAssay by Johns Hopkins Ion Channel Center.
Kir21 block: Kir2.1 (mouse) channel inhibition | HEK293-Kir2.1, FluxOR thallium flux fluorescence; stronger effect = lower value | AID 1672 | B-score at 10 µM | 0.85% of 310,000 active | P35561;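 active = fluorescence ratio B-score at or below minus 3 SD of library scores, with starting-brightness B-score within 2 SD, cut at about -4.2 in these data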;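 also: channel flux triggered by added potassium and thallium sulfate stimulus; B-score of peak minus minimum fluorescence over baseline after thallium stimulus; more negative B-score means stronger Kir2.1 block with less thallium influx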
hERG rescue: shields human hERG channel from block by proarrhythmic agents. 0.51% of 310,000 active. activation (rescue from dofetilide block), less the hit threshold, % at 10 µM. CHO-hERG, FluxOR thallium flux, dofetilide IC70 present. AID 1511;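 active = activation above the mean of controls blocked by dofetilide plus 5 SD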;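 also: thallium influx through hERG after potassium depolarization seen as dye fluorescence rise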
KCNK9 block: inhibitors of human KCNK9 two-pore domain potassium channel. Q9NPC2. HEK293 KCNK9, FluxOR thallium flux fluorescence; stronger effect = lower value. B-score at 10 µM. 1.2% of 310,000 active. AID 488922;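 active = ratio B-score over 3 SD below the library mean, with starting fluorescence within 5 SD of its mean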;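 also: negative B-score means less thallium flux so channel inhibition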
Target sequence (Q9NPC2 whole entry, looked up, the tested form may be a part): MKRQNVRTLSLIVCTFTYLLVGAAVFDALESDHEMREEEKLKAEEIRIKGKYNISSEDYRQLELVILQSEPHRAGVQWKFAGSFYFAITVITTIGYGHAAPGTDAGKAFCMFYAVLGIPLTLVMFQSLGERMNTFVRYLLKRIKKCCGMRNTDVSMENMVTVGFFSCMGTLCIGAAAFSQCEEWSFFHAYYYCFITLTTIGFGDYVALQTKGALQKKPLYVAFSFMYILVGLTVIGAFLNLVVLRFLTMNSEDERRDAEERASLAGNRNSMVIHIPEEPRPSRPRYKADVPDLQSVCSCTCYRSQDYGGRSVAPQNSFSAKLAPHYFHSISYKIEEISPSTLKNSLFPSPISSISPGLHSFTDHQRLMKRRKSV
KCNQ1 act: potentiators or activators of human KCNQ1 potassium channel; 0.35% of 310,000 active; B-score at 10 µM; CHO-K1 KCNQ1, thallium flux FluxOR fluorescence; stronger effect = higher value;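 active = fluorescence ratio B-score, a plate-corrected score, at least three library SD, with initial intensity B-score within 5 SD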
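Test system: CHO-K1 cells stably expressing KCNQ1 / Medium: assay buffer / Also added: depolarizing K+/Tl+ stimulus, K2SO4 and Tl2SO4 each 12.5 mM in 5x stock / Incubation: 90 min dye loading and 20 min compound exposure, both at room temperature / Signal: thallium influx via FluxOR fluorescence, kinetic imaging / Evaluation: B score of baseline-normalized fluorescence ratio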
KCNK3 inh: human KCNK3 channel inhibition, primary screen | B-score at 10 µM | 0.84% of 340,000 active | O14649 | CHO-KCNK3 thallium flux, FluxOR fluorescence; stronger effect = lower value;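 active = B-score under library mean minus 4 SD, starting fluorescence ratio at most library mean plus 5 SD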;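 also: more negative B-score means stronger inhibition of thallium flux through KCNK3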
KCNQ1 block: human KCNQ1 channel inhibition. P51787. CHO-K1 KCNQ1, FluxOR thallium flux fluorescence; stronger effect = higher value. B-score at 10 µM. 1.3% of 310,000 active;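 active = compounds whose thallium flux B-score, printed positive for inhibition, exceeds three library SD while starting fluorescence stays within three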;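 also: channel opened by potassium depolarization with thallium stimulus after 20 min compound exposure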
* = called active by the depositor; i = inactive; · = no result given. The list is not random: actives were taken first. Their share in the collection is about 3.7%.

SMILES	Kir21 block	hERG rescue	KCNK9 block	KCNQ1 act	KCNK3 inh	KCNQ1 block
CC1CN(S(=O)(=O)c2ccc(F)cc2)C(C)N1C(=O)N1CCOCC1 (configuration not stated)	0.28	-5.4	i	i	i	i
CN(C(=O)COC(=O)/C=C/c1cccs1)c1c(N)n(Cc2ccccc2)c(=O)[nH]c1=O	0.84	-11.3	i	i	i	i
CCOC(=O)c1cccc(NC(=O)Nc2ccc3c(c2)C(=O)OC3)c1	0.17	-3.4	i	i	i	i
CC1CCN(Cc2nc(-c3ccccc3)no2)CC1	-0.76	-11.5	i	i	i	i
O=C(c1ccccc1)C(Nc1ccccn1)c1ccccc1 (configuration not stated)	-1.73	-13.4	-7.05*	i	i	i
CCN(C(=O)COc1ccc(N(C)S(=O)(=O)c2ccc(NC(C)=O)cc2)cc1)C1CCCCC1	·	·	·	·	-8.74*	·
O=C(COc1ccc(Cl)cc1Cl)N(Cc1ccco1)C1CCS(=O)(=O)C1 (configuration not stated)	-0.38	-2.1	-6.96*	i	i	i
CCN(CC)CCCn1c2c(c(SCC(=O)Nc3nccs3)nc1=O)CCC2	-0.04	-3.8	i	i	i	i
Cc1sc2nc(C(C)C)nc(SCC(=O)NCc3ccco3)c2c1C	-2.89	8.7*	i	12*	i	i
CCOC(=O)N1CCN(C(=O)c2ccc3c(=O)n(CCC4=CCCCC4)c(=S)[nH]c3c2)CC1	-0.08	-6.8	i	i	i	i
C=CCn1c(SCc2ccc(C#N)cc2)nnc1-c1ccccc1	-3.33	-10.1	i	i	i	i
COc1cc(C(C[N+](=O)[O-])c2c(N)n(C)c(=O)n(C)c2=O)ccc1O (configuration not stated)	0.01	-2.7	i	i	i	6*
CCCCN(CCCC)CC(O)CN(c1cc([N+](=O)[O-])ccc1OC)S(=O)(=O)c1ccccc1 (configuration not stated)	0.07	-15.0	i	i	i	i
Cc1cc(C)c(Cc2c(C)nc3c(C(=O)NCc4ccco4)cnn3c2C)c(C)c1	0.01	-15.8	-7.29*	i	i	i
COc1ccc(CC(NC(C)=O)C(=O)NC2CCN(S(=O)(=O)c3ccc(NC(C)=O)cc3)CC2)c(OC)c1 (configuration not stated)	-1.08	-4.7	i	i	i	i
COC(=O)[C@]1(C)N[C@H](CN(C)S(=O)(=O)c2ccc(-c3ccccc3)cc2)[C@@H]2C(=O)N(C)C(=O)[C@@H]21	·	·	·	·	i	·
COc1ccc2c(c1)cc(C(=O)N[C@@H](CCSC)C(=O)N1CCC(C(=O)O)CC1)n2C	0.04	-1.9	i	i	i	i
COc1ccccc1/C=C1\SC(=S)N(CCC(=O)NCCCn2ccnc2)C1=O	-4.48*	-7.2	i	i	i	i
O=C(NC(=S)Nc1cccc(Cl)c1N1CCCCC1)c1cccs1	-2.26	7.2*	i	24*	i	i
Cc1cc(OC(F)F)ccc1NC(=O)Nc1ccc([N+](=O)[O-])cc1	0.61	-11.3	i	i	i	6*
CCCCOc1ccc(Br)cc1/C(C)=N/NC1=NCCN1	-8.07*	-23.8	i	i	i	i
Oc1c(C=Nc2ccc(Cl)cn2)sc2ccccc12	0	-13.4	i	i	i	i
CCOC(=O)c1sc(NC(=O)C(CC)Sc2nnc3c4ccccc4n(C(C)C)c3n2)nc1C (configuration not stated)	·	·	·	·	-10.9*	·
O=C1CC(c2cc(-c3ccccc3)no2)C1	1.1	-4.5	i	i	i	i
CCN(CC)C(=O)Cn1cc(C(=O)C(=O)N2CC=C(c3ccccc3)CC2)c2ccccc21	-0.2	37.9*	i	i	i	i
CC(=O)N(Cc1ccc(Br)cc1)c1cccc(C)c1C	-4.94*	-6.3	i	i	i	i
O=C1ON=C(c2cccc([N+](=O)[O-])c2)/C1=C/c1ccc(O)cc1	-6.76*	-25.4	i	i	i	7*
